Rows were chosen to be rich in hits. Some 2.3% of all compounds tested hit in one or more screens of this group.
TRPC4 block = inhibitors of mouse TRPC4 channel, primary screen, Fluo4 calcium, HEK293 TRPC4beta/mu-opioid cells | AID 2247, 2010 | B-score at 10 µM | DAMGO-evoked Fluo4 calcium flux; stronger effect = lower value | actives 0.39% (n = 300,000);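 active means B-score over 3 SD under the library average, no early fluorescence shift, positive overall ratio signal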
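Signal: kinetic Fluo4 fluorescence imaging of calcium influx. Material: stable TRPC4beta/mu-opioid receptor HEK293 cells. Probe or stimulus: DAMGO in two steps, submaximal then maximal.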
TRPC4 PAM = positive allosteric modulators of TRPC4, primary screen, cell-based, mouse TRPC4beta, HEK293 mu-opioid, Fluo-4 calcium; Short transient receptor potential channel 4 (Mus musculus), Q9QUQ5; DAMGO EC20, Fluo-4 Ca2+ flux; stronger effect = higher value; B-score at 10 µM; actives 0.42% (n = 310,000); AID 2227, 2009;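 active means B-score of calcium response area above 5 SD of library B-scores, with initial fluorescence ratio within 5 SD of library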;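 further: B-score of integrated fluorescence ratio over time as area under calcium response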
TRPC4 act = activators of mouse TRPC4 channel, primary screen, Fluo4 calcium, HEK293 TRPC4beta/mu-opioid cells | Fluo4 calcium fluorescence; stronger effect = higher value | B-score at 10 µM | actives 0.49% (n = 310,000);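 active means B-score above 5 SD of library B-scores, and initial fluorescence ratio not above library mean plus 5 SD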;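 further: positive B-score marks a calcium rise read as TRPC4 activation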
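Test system: HEK293 cells stably co-expressing mouse TRPC4beta and mu-opioid receptor | Schedule: Fluo4 dye loading 45 min at room temperature, 110 s recording | Measured by: Kinetic Fluo4 calcium fluorescence, 5 s baseline at 1 Hz | Evaluation: B score of integrated ratio | Controls: Buffer (low) and maximal DAMGO (high)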
TRPC6 inh = mouse TRPC6 channel inhibitors, primary screen, cell-based, HEK293, membrane potential dye | Short transient receptor potential channel 6 (Mus musculus), Q61143 | ACh-evoked depolarization; stronger effect = lower value | B-score at 10 µM | actives 1.1% (n = 310,000) | AID 2553, 2010;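 active means B-score under library mean minus 3 SD, initial fluorescence not abnormally high, positive integrated signal ratio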;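 further: B-score derived from integrated fluorescence ratio over the kinetic read; more negative B-score means stronger inhibition of depolarization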
Target sequence (Q61143 whole entry, looked up): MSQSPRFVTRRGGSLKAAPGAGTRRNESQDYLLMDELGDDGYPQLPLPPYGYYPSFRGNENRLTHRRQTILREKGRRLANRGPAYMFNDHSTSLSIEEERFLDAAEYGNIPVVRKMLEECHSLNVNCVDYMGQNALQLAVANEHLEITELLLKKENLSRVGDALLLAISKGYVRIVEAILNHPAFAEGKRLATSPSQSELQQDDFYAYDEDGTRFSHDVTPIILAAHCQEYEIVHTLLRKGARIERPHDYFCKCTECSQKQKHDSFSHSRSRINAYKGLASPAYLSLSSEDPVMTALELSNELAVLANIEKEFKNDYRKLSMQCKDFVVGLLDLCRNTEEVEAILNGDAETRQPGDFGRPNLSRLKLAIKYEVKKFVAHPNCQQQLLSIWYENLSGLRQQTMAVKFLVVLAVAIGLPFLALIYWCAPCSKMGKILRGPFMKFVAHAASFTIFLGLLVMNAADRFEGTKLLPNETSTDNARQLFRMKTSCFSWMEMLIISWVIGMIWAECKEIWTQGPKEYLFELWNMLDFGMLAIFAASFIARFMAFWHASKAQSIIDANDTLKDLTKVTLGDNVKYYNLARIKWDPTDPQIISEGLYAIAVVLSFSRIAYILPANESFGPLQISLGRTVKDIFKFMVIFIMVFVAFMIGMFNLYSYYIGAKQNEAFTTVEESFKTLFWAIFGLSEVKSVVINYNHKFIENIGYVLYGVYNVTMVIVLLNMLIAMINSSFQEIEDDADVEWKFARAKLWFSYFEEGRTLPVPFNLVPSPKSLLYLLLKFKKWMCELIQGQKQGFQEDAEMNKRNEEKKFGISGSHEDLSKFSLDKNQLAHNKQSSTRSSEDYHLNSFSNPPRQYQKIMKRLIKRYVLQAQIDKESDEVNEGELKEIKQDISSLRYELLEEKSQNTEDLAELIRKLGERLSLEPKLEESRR
TRPC6 act = mouse TRPC6 channel activators, primary screen, cell-based, HEK293, membrane potential dye | Short transient receptor potential channel 6 (Mus musculus), Q61143 | AID 2550, 2010 | HEK293-TRPC6 membrane potential dye fluorescence; stronger effect = higher value | B-score at 10 µM | actives 0.13% (n = 310,000);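 active means B-score of the integrated fluorescence ratio above library mean plus 3 SD, and starting fluorescence ratio within library mean plus 5 SD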;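 further: higher score means more depolarization so channel activation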
* hit, by the source's call; i = inactive.

SMILES	TRPC4 block	TRPC4 PAM	TRPC4 act	TRPC6 inh	TRPC6 act
COc1ccc(Nc2c3c(nc4ccccc24)CCC3)c(OC)c1	-5*	i	i	i	i
O=C(CCN1CCN(c2ccccc2)CC1)N/N=C/c1ccc([N+](=O)[O-])o1	i	i	i	i	i
O=C(CSc1nnc(NC(=O)c2c(F)cccc2F)s1)NCc1ccc(F)cc1	i	i	i	i	i
O=C(CSc1nnc(-c2ccccc2)o1)c1ccc2c(c1)OCCO2	-6*	i	i	i	i
CC(=O)c1ccc(N2CCN(C(=O)c3cc4c(s3)CCCC4)CC2)cc1	i	10*	i	i	i
COc1ccc(CN(C)CC(=O)Nc2sc3c(c2C#N)CCC3)cc1OC	-6*	i	i	i	i
CCOC(=O)c1cn(Cc2ccccc2)c2cc(C)nn2c1=O	i	i	i	i	i
Cc1cccc(NC(=S)NCC(c2ccccc2)N(C)C)c1 (stereo not drawn)	i	i	231*	i	i
CN(C(=O)c1ccc(S(=O)(=O)N2CCOCC2)cc1)C1CCS(=O)(=O)C1 (stereo not drawn)	i	i	i	i	i
COc1ccc(CNC2CCCC2)c(OC)c1OC	i	i	i	i	i
CCN1C(=O)[C@H]2[C@@H](c3ccc(-c4ccc(C(C)=O)cc4)cc3)N3CCCC[C@@]3(C(=O)OC)[C@H]2C1=O	i	i	i	i	i
CCC1=C(c2cc(OC)c(OC)c(OC)c2)C2(CCCC2)C(=O)O1	i	i	i	i	i
O=C(Nc1ccccc1N1CCN(C(=O)c2ccc(Cl)cc2)CC1)c1cccc([N+](=O)[O-])c1	-6*	i	i	i	i
CC(C)(C)c1ccc(Cn2nc(CC(=O)O)c3ccccc3c2=O)cc1	i	i	i	i	i
O=C1C(Cl)=C(N2CCN(Cc3ccccc3)CC2)C(=O)N1Cc1ccccc1	i	i	i	i	i
CCC(=O)N1CCc2cc(Br)cc(S(=O)(=O)NCCCN(CC)Cc3ccccc3)c21	i	i	148*	i	i
COc1ccccc1N1CCN(c2ncnc3sc(C(=O)NCC4CCCO4)c(C)c23)CC1 (stereo not drawn)	i	i	i	i	i
CCC(NC(=O)Nc1nnc(C(F)(F)F)s1)(C(F)(F)F)C(F)(F)F	i	i	i	-6.1*	i
Cc1cccc(C(=O)NNC(=S)NC(=O)c2cccs2)c1	i	i	212*	i	i
CS(=O)(=O)c1ccc(Cl)c(NC(=O)COC(=O)CCCN2C(=O)c3cccc4cccc(c34)C2=O)c1	i	i	i	i	i
CCC(=O)Nc1c(-c2ccccc2Cl)c(=O)c2ccccc2n1CC	i	i	i	i	i
CC(C)CCn1c(N2CCN(c3cccc(Cl)c3)CC2)nc2c1c(=O)[nH]c(=O)n2C	i	16*	i	i	i
CCN1CCN(CCCOc2ccc(Cl)cc2Br)CC1	i	i	i	i	i
CCOc1ccc(C(=O)N(Cc2ccccc2)c2cccc(C)c2)cc1OC	i	i	i	i	i
COc1ccccc1C(CNc1ncnc2sc(C)c(C)c12)N(C)C (stereo not drawn)	i	i	i	i	i
SMILES	TRPC4 block	TRPC4 PAM	TRPC4 act	TRPC6 inh	TRPC6 act
Nc1nonc1OCCN1CCN(c2ccc([N+](=O)[O-])c3cccnc23)CC1	i	23*	93*	i	i
CN(C)CCCNc1c2c(nc3ccccc13)CCC2	i	i	i	i	i
O=C(NC1CCCCCC1)c1ccc(Cl)c(S(=O)(=O)N2CCOCC2)c1	i	i	i	i	i
Cc1onc(-c2ccccc2)c1C(=O)NC(=S)NNC(=O)c1ccccc1O	i	i	247*	i	i
O=C(NC(=S)NNC(=O)c1cccs1)c1ccccc1	i	i	82*	i	i
CCCOP(=O)(c1ccc(N(C)C)cc1)C(O)c1c(Cl)cccc1Cl (stereo not drawn)	i	i	i	i	i
CN(C)C(CNC(=O)Cc1cccc(C(F)(F)F)c1)c1ccccc1 (stereo not drawn)	-7*	i	161*	i	i
C=CCn1c(SCC(=O)c2ccc(NS(=O)(=O)c3ccccc3)cc2)nnc1-c1cccs1	i	18*	i	i	i
CCOC(CCNC(=O)c1cc2c(=O)[nH]c3ccccc3c2s1)OCC	i	i	i	i	i
COCCNCC(=O)Nc1ccccc1Sc1ccccc1	i	i	i	i	i
NC(=S)N1OC[C@@H]2COc3ccc4ccccc4c3[C@@H]21	i	i	i	i	i
CCN1CCN(c2nc(C)c3c(n2)CC(C)CC3=O)CC1 (stereo not drawn)	i	15*	i	i	i
Cc1ccc2sc(N(CCCN(C)C)C(=O)c3nc4ccccc4s3)nc2c1C	i	i	i	i	i
CCCCn1ccnc1C(=O)c1cccc(S(=O)(=O)N2CC(C)CC(C)C2)c1 (stereo not drawn)	i	i	i	i	i
O=c1c2ccccc2[nH]c(=S)n1CCN1CCN(Cc2ccccc2)CC1	-6*	i	i	i	i
CCCOc1ccc(C(=O)NNC(=S)NC(=O)CC)cc1	i	i	46*	i	i
O=C(CN1CC[n+]2c(-c3cccs3)csc21)c1ccc(Br)cc1	i	i	i	-5*	i
COc1cccc(-c2nn(C)c3sc(C(=O)NCCCN(C)Cc4ccccc4)cc23)c1	i	i	57*	i	i
C#CCNC(=O)C1=C[C@@H](c2cn(C(C)=O)c3ccccc23)C[C@@H](OCc2ccc(CO)cc2)O1	i	i	i	i	i
CN(C)c1ccc(NC(=S)N2CCN(c3ncc(C(F)(F)F)cc3Cl)CC2)cc1	i	i	127*	i	i

Screens from PubChem BioAssay.
